Tests used:
Assay type in all cases: cell-based
[1] = target: T1, Sodium-dependent noradrenaline transporter (Homo sapiens, UniProt P23975); assay: Inhibition of human NET expressed in HEK293 cells assessed as reduction of […] reuptake using [3H]-NET at 3 uM after 15 mins by liquid scintillation counting relative to venlafaxine HCl
How it was run: (§1)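 HEK-293 cells stably transfected with hSERT or hNET, grown at 37 °C in 5% CO2, seeded in poly-lysine-coated 24-well plates for 24 h. Washed, then preincubated with test drug in uptake buffer (Tris/HEPES, NaCl, KCl, CaCl2, MgSO4, ascorbic acid, glucose; pH 7.1) at 37 °C for 15–20 min. Radiolabelled substrate added at 20 nM final for about 5 min at 37 °C. Cells washed three times with ice-cold buffer and lysed in 1% SDS.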

[2] = target: T2, Sodium-dependent serotonin transporter (Homo sapiens, UniProt P31645); assay: Inhibition of human SERT expressed in HEK293 cells assessed as reduction of serotonin reuptake using [3H]-SERT at 1 uM after 15 mins by liquid scintillation counting relative to venlafaxine HCl; how it was run: as §1
Target sequence in this assay (P31645 whole entry, looked up): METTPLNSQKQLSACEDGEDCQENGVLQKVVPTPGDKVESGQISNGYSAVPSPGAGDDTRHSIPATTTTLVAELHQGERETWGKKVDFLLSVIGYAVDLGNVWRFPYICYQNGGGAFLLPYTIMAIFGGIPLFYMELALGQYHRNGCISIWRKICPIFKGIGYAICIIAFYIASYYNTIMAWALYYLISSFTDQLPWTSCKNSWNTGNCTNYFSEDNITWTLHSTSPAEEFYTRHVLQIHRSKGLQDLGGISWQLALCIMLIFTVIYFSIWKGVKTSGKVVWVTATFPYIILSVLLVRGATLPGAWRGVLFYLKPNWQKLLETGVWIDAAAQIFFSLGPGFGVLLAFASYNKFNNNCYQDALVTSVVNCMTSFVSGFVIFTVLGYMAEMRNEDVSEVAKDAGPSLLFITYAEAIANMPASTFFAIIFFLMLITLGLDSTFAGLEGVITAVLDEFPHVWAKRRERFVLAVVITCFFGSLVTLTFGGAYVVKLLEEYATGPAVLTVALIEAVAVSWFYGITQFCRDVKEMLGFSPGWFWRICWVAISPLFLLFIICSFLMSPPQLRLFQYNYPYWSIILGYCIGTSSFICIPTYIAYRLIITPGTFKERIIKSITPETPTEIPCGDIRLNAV

[3] = target: T1, Sodium-dependent noradrenaline transporter; assay: Inhibition of human NET expressed in HEK293 cells assessed as reduction of […] reuptake using [3H]-NET after 15 mins by liquid scintillation counting; how it was run: as §1
[4] = target: T2, Sodium-dependent serotonin transporter; assay: Inhibition of human SERT expressed in HEK293 cells assessed as reduction of serotonin reuptake using [3H]-SERT after 15 mins by liquid scintillation counting
Target sequence in this assay (P31645 whole entry): as the sequence (P31645 whole entry, looked up) above

[5] = target: T1, Sodium-dependent noradrenaline transporter; assay: Inhibition of human NET expressed in HEK293 cells assessed as reduction of […] reuptake using [3H]-NET at 1 uM after 15 mins by liquid scintillation counting relative to GBR-12909; how it was run: as §1

T1 sequence (P23975 whole entry): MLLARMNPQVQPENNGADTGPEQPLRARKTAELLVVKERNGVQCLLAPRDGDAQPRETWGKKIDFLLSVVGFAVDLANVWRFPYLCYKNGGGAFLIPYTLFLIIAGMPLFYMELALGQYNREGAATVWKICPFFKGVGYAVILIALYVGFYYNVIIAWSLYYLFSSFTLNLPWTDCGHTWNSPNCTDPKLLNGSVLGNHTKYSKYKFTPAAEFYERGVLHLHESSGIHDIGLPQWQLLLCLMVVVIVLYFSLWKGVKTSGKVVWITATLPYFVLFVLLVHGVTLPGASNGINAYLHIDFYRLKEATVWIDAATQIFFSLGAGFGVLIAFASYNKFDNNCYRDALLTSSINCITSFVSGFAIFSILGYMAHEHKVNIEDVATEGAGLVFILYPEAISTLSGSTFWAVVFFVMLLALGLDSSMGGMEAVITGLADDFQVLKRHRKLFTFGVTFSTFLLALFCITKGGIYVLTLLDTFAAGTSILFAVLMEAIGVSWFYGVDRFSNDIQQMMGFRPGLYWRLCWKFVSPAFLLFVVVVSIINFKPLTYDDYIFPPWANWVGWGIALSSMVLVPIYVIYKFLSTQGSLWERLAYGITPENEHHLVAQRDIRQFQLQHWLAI

Ratio [1]	Ratio [2]	IC50 [3] [nM]	IC50 [4] [nM]	Ratio [5]	SMILES
1.04	0.29	–	–	–	O=C(NCCN1CCC(Cc2ccccc2)CC1)C(c1ccccc1)c1ccccc1
1.09	0.78	–	–	–	O=C(NCCN1CCC(Cc2ccccc2)CC1)c1cc2ccccc2o1
–	0.8	–	–	1.27	O=C(NCCN1CCC(Cc2ccccc2)CC1)c1ccc2ccccc2c1
–	0.83	267	422	1.12	O=C(NCCCN1CCC(Cc2ccccc2)CC1)c1cc(Cl)cc(Cl)c1
1.92	0.77	–	–	–	O=C(NCCN1CCC(Cc2ccccc2)CC1)c1cc2ccccc2s1
1.8	1.1	4750	449	–	O=C(NCCCN1CCC(Cc2ccccc2)CC1)c1cc2ccccc2s1
–	1.03	275	786	0.53	O=C(NCCN1CCC(Cc2ccccc2)CC1)c1ccc2ccccc2n1
1.54	0.84	621	500	–	O=C(NCCCN1CCC(Cc2ccccc2)CC1)c1cc2ccccc2o1
–	0.91	–	–	0.1	O=C(NCCN1CCC(Cc2ccccc2)CC1)c1cccc2ccccc12
–	0.51	–	–	0.83	O=C(NCCN1CCC(Cc2ccccc2)CC1)c1ccc2cc(Br)ccc2c1
–	0.98	238	323	1	COc1ccc2cc(C(=O)NCCCN3CCC(Cc4ccccc4)CC3)ccc2c1
–	0.6	–	–	1.32	O=C(NCCCN1CCC(Cc2ccccc2)CC1)c1cccc2ccccc12
1.49	0.58	–	–	–	O=C(NCCN1CCC(Cc2ccccc2)CC1)c1cc2ccccc2[nH]1

The remaining lines, values behind:

SMILES	Ratio [1]	Ratio [2]	IC50 [3] [nM]	IC50 [4] [nM]	Ratio [5]
O=C(NCCCN1CCC(Cc2ccccc2)CC1)c1cc2ccccc2[nH]1	1.72	0.84	268	546	–
O=C(NCCCN1CCC(Cc2ccccc2)CC1)c1ccc2ccccc2n1	0.62	0.85	–	–	–
O=C(NCCN1CCC(Cc2ccccc2)CC1)c1cc(Cl)cc(Cl)c1	–	0.64	–	–	1
O=C(NCCCN1CCC(Cc2ccccc2)CC1)c1ccc2cc(Br)ccc2c1	–	1.11	885	1910	0.94
O=C(NCCN1CCC(Cc2ccccc2)CC1)C(c1ccc(Cl)cc1)c1ccc(Cl)cc1	1.54	0.4	–	–	–
COc1ccc2cc(C(=O)NCCN3CCC(Cc4ccccc4)CC3)ccc2c1	1.97	0.63	–	–	–
O=C(NCCCN1CCC(Cc2ccccc2)CC1)c1ccc2ccccc2c1	–	0.95	342	108	1.03
O=C(NCCCN1CCC(Cc2ccccc2)CC1)c1ccc(-c2ccccc2)cc1	1.59	1.01	153	56	–
O=C(NCCN1CCC(Cc2ccccc2)CC1)c1ccc(-c2ccccc2)cc1	1.49	0.98	472	986	–
O=C(NCCCN1CCC(Cc2ccccc2)CC1)C(c1ccc(Cl)cc1)c1ccc(Cl)cc1	1.37	0.19	–	–	–
O=C(NCCCN1CCC(Cc2ccccc2)CC1)C(c1ccccc1)c1ccccc1	1.19	0.26	–	–	–
